PLC-gamma1 inh: PLC-gamma1 enzyme inhibitors, primary screen, biochemical, fluorescence, purified enzyme; 1-phosphatidylinositol 4,5-bisphosphate phosphodiesterase gamma-1 (Homo sapiens), P19174; fluorogenic substrate; inhibition, % at 12.2 µM; 0.84% of 370,000 active; AID 720700, 2013; in the data active = inhibition above about 9.5%
procasp3 activ: activators of human procaspase-3 D3A mutant, primary screen, biochemical, absorbance, PC-3 D3A mutant, single concentration | activation, % at 8.5 µM | recombinant procaspase-3 D3A, Ac-DEVD-pNA absorbance 405 nm | Caspase-3 (Homo sapiens), P42574 | AID 463141, 2010 | 0.11% of 330,000 active;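 active = activation above the mean of all tested compounds plus 3 SD, cut at about 21% in these data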
Target sequence (P42574 whole entry D9A/D28A/D175A): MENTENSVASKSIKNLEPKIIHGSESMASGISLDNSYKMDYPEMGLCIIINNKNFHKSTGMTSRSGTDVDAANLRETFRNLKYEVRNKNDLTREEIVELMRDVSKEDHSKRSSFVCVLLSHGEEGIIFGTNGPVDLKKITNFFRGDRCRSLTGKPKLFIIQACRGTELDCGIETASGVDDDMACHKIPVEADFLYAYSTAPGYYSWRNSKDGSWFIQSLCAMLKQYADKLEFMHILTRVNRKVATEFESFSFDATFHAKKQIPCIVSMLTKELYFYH
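material = Procaspase-3 D3A mutant | probe or stimulus = Ac-DEVD-pNA | compound = single dose, 8.5 µM nominal compound, 0.8% DMSO | timing = 1 h preincubation, 2 h reaction | measured by = 405 nm absorbance of p-nitroaniline, reads at 0 and 120 min | benchmarks = DMSO-only low control, 5 µM PC-3 D3A high control | repeats = singlicate, each compound tested once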
PLC-beta3 inh: human PLC-beta3 inhibitors, primary screen, biochemical, fluorescence; 1-phosphatidylinositol 4,5-bisphosphate phosphodiesterase beta-3 (Homo sapiens), Q01970; Purified PLC-beta3, fluorogenic substrate; inhibition, % at 12.2 µM; 0.18% of 370,000 active; in the data active = inhibition above about 11%
procasp7 counter: procaspase-7 activators, primary screen, counter-screen for procaspase-3 activator project, biochemical, absorbance, HTS, human. activation, % at 8.5 µM. Caspase-7 (Homo sapiens), P55210. recombinant procaspase-7, Ac-DEVD-pNA absorbance 405 nm; D23A/D198A/D206A triple mutant, cannot self-cleave; scale: DMSO 0, 5 µM enzyme 100. 0.093% of 330,000 active;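 active = percent activation above the screen-wide mean plus 3 SD, cut at about 25% in these data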
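Detection: p-Nitroaniline absorbance at 405 nm, read at 0 and 120 min; system: Uncleavable procaspase-7 mutant enzyme; evaluation: % activation from two-timepoint absorbance difference, scaled to controls; times: 1 h enzyme–compound preincubation and 2 h substrate reaction, both 25 °C; buffer or medium: Zinc-free HEPES pH 7.4 with 300 mM NaCl, 0.01% Triton X-100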
sPLA2-III inh: human group III sPLA2 inhibitors, primary screen, biochemical, QFRET, BODIPY PC-A2 liposome substrate | QFRET BODIPY PC-A2 liposome hydrolysis, fluorescence | AID 743126, 2013 | Group 3 secretory phospholipase A2 (Homo sapiens), Q9NZ20 | 0.56% of 370,000 active | inhibition, % at 12.2 µM;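 active = inhibition above mean plus 3 SD of compounds lying within the high and low control bounds, cut at about 19% in these data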
Hits are given with their value; - = inactive; . = no result given. Most compounds without a hit are left out; they make up all but 1.6% or so of the library.

SMILES | PLC-gamma1 inh | procasp3 activ | PLC-beta3 inh | procasp7 counter | sPLA2-III inh
CCc1nnc(N/N=C/c2c(C)[nH]c3ccccc23)n1N | 10.5 | - | - | - | -
CC(C)(C)OC(=O)N(CCc1ccccc1)Cc1cccc(OCc2cccc(NC(=O)c3ccccc3)c2)c1 | 9.9 | . | - | . | -
Nc1nc2ccc(S(=O)(=O)N3CCCCC3)cc2s1 | 47.8 | - | - | - | -
S=c1[nH]nc(-c2cccnc2)n1/N=C/c1ccc(Br)s1 | - | - | - | - | -
COc1ccc(C(=O)NCc2ccco2)cc1S(=O)(=O)NC1CC1 | - | - | - | - | -
CC1(C(=O)OCC(=O)Nc2ccc3ccccc3c2)CC1(Cl)Cl (stereo unspecified) | - | - | - | - | -
CCOC(=O)C1=CCN(S(=O)(=O)c2ccccc2Cl)C1c1cccc(C)c1 (stereo unspecified) | - | . | - | . | -
COc1ccc(C(=O)Oc2ccc(C(=S)N3CCOCC3)cc2)cc1 | 13.0 | - | - | - | -
COC(=O)C1=C(C)N(Cc2ccc(C(F)(F)F)cc2)C(=NCc2cccc(C(F)(F)F)c2)NC1c1ccccc1C(F)(F)F (stereo unspecified) | - | . | - | . | -
CCC(CC)C(=O)N(C)c1c(C)nc2c(OCC=C(C)C)cccn12 | - | . | - | . | -
O=C(Nc1ccc(S(=O)(=O)N2CCCC2)cc1)c1ccccc1 | - | - | - | - | -
C=CC[C@@H](CC(=O)N[C@H](CO)Cc1ccccc1)C(=O)N[C@H](COC(=O)[C@H](CC=C)CC(=O)OC(C)(C)C)Cc1c[nH]c2ccccc12 | 10 | . | - | . | -
O=c1c2ccccc2ncn1-c1cccc([N+](=O)[O-])c1 | - | - | - | - | 20
COc1cccc(NC(=S)NCc2ccc(F)cc2)c1 | - | - | - | - | -
COc1ccccc1NC(=O)Nc1nc(C(N)CCc2ccccc2)cs1 (stereo unspecified) | 11 | . | - | . | -
CC(C)NC(=O)CSc1ccccc1C(=O)N1CCN(S(=O)(=O)/C=C/c2ccccc2)CC1 | - | - | - | - | -
O=C(Cn1cc[n+](Cc2ccccc2)c1)c1ccc([N+](=O)[O-])cc1 | 11 | - | - | - | -
Cc1ccc(-c2c[n+](Cc3cccc(Cl)c3)c3n2CCC3)cc1 | - | - | - | - | -
Cc1cscc1NC(=O)/C=C/C(=O)O | - | - | - | - | -
Cc1ccc(C)c(OCC(=O)Nc2ccc3c(c2)OCO3)c1C | 12 | - | - | - | -
COC(=O)C(=O)/C=C(\O)c1ccc(C)cc1 | - | - | - | - | 27
Nc1ccc(Cn2ccc3c4c(N)nc(N)nc4ccc32)cc1 | - | . | - | . | 22
CCOC(=O)C1CCN(c2cc(C)nc3cc(-c4cccc(F)c4)nn23)CC1 | - | 26 | - | 31 | -
COc1ccc(S[C@]2(C(=O)N3CCOCC3)CC(=O)N(C(=O)c3ccccc3)[C@@H]2c2ccc(OC)cc2)cc1 | - | . | - | . | -
C=CCC[C@H](Cc1ccc(F)cc1)C(=O)OC[C@H](Cc1c[nH]c2ccccc12)NC(=O)[C@@H](CC=C)CC(=O)NCCO | 12 | - | - | - | -
SMILES | PLC-gamma1 inh | procasp3 activ | PLC-beta3 inh | procasp7 counter | sPLA2-III inh
CCN1CCN(C(CNS(=O)(=O)c2ccc(Cl)cc2)c2cccnc2)CC1 (stereo unspecified) | 11.6 | - | - | - | -
O=C1C=C(c2ccc3c(c2)OCO3)C[C@@H](c2ccc(Cl)cc2)C1 | - | - | - | - | -
Cn1cc(C(=O)N2CCCCCC2)c(=O)c2cc(S(=O)(=O)N3CCCCC3)ccc21 | - | - | - | - | -
COc1ccc2c(c1)OC[C@H]1[C@H]2N2C(=O)c3ccc(F)cc3NC(=O)[C@@]2(C)[C@H]1c1ccccc1 | - | . | - | . | 38
CO/N=C/c1ccc(Sc2ccc(C)cc2)c([N+](=O)[O-])c1 | - | - | - | - | -
CCCCc1ccc(NC(=O)CSC2=NN3CCCC(=O)N=C3S2)cc1 | - | - | - | - | -
Fc1cccc(/C=N/Nc2ccc3ccccc3n2)c1 | - | - | - | - | 20.0
C[C@H]1CN([C@@H](C)CO)C(=O)CCCn2nncc2CO[C@@H]1CN(C)C(=O)Cc1ccccc1 | - | . | - | . | -
C[C@H](CO)N1C[C@H](C)[C@H](CN(C)S(=O)(=O)c2cccc(F)c2)Oc2ncc(-c3cccc(C(=O)N(C)C)c3)cc2C1=O | - | . | - | . | -
CCc1nn(CC(=O)NCCCN(CC)Cc2ccccc2)c(=O)c2cc3sccc3n12 | 10.6 | - | - | - | -
